From article PMC9889102 (European journal of medicinal chemistry, 2022)
Read-outs that look alike come from different tables or passages of the source.

Legend:
[1] = molecular target: T1, fast rabbit skeletal myosin (Oryctolagus cuniculus, UniProt Q28641); details: previously reported ketimines; favoured isoform; ref [25]; cited from earlier work
[2] = ref [25], cited from earlier work
[3] = molecular target: phosphorylated chicken gizzard smooth muscle myosin (Gallus gallus, UniProt P10587); assay: Steady-state actin-activated Mg2+ ATPase inhibition, smooth muscle myosin; format: biochemical
Sequence of phosphorylated chicken gizzard smooth muscle myosin (P10587 2-1979 limits assumed): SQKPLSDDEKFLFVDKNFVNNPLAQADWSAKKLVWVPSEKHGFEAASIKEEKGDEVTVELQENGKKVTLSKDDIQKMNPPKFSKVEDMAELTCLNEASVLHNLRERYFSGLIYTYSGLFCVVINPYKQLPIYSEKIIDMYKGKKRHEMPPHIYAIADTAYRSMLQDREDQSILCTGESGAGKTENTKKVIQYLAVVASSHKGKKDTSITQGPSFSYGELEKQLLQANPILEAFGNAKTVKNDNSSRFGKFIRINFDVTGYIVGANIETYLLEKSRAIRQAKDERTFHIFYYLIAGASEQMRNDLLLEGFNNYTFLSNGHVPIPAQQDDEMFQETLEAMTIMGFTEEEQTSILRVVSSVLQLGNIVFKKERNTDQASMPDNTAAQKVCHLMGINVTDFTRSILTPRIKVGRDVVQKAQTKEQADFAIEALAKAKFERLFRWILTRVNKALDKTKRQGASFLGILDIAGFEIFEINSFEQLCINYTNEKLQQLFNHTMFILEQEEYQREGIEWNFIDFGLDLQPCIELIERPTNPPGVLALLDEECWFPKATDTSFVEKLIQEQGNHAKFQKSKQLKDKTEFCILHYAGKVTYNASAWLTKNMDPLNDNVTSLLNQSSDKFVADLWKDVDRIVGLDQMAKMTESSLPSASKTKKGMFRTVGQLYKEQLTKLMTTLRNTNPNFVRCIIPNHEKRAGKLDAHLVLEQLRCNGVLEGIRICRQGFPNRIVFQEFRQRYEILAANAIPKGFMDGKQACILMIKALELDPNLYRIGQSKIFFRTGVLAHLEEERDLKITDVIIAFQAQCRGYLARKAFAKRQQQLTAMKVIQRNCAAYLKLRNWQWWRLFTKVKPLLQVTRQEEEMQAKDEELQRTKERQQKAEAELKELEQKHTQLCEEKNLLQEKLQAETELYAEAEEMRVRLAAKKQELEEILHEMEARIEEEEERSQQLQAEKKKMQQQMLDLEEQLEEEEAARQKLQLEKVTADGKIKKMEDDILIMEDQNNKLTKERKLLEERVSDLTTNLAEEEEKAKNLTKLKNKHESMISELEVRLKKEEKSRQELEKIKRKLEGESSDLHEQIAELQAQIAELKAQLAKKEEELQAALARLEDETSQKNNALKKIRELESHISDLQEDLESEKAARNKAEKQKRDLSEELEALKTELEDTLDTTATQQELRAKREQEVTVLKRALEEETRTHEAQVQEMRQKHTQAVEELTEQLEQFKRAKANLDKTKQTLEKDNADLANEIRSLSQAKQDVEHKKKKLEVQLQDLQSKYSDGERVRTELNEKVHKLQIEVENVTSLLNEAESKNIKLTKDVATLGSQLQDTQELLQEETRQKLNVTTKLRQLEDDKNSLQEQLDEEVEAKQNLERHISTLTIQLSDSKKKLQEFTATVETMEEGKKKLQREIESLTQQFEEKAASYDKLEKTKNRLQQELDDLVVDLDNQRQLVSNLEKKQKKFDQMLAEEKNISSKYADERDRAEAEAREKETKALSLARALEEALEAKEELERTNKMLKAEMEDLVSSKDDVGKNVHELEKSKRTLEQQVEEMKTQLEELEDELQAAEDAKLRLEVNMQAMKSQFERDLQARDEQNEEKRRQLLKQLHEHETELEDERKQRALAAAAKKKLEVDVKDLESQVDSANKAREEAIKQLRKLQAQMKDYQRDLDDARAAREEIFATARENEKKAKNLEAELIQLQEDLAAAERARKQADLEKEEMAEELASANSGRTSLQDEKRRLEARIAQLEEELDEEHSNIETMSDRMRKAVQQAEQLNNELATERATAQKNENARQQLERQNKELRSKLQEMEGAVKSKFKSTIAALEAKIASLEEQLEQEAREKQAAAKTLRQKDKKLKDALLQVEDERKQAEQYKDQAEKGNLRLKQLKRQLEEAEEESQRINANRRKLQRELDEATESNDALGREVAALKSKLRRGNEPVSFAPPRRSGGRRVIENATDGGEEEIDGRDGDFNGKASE
Outline: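 Chicken gizzard smooth muscle myosin was fully phosphorylated (checked by urea gel), never frozen, and used within 2–3 weeks. It was run at 0.2 mg/mL final with 32 μM rabbit F-actin at 30 °C in MOPS pH 7.0, 50 mM NaCl, 0.1 mM EGTA, 5 mM MgCl2, 2 mM ATP, 1 mM DTT. DMSO was 2%, with dilutions from a 25 mM stock. IC50 is the half-maximal drop in steady-state ATPase.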

[4] = 99:1 (v/v) PBS/methanol, room temperature; ref [25]; cited from earlier work
BEAS-2B, MCF-7 and A549 = details: normal human cell line BEAS-2B and cancer cell lines MCF-7 and A549; ref [41]; cited from earlier work
[5] = tested on: NM-IIB (cytokinesis in Cos-7 cells); assay: Cytokinesis inhibition in Cos-7 cells; format: cell-based; details: 24 h, 37 °C
Outline: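 Cos-7 cells (4,000/well) were pre-grown 24 h, then exposed 24 h at 37 °C, 5% CO2 to test compound at 40 μM final in 1% DMSO. Controls were 1% DMSO and media (negative), plus para-aminoblebbistatin 20 μM and (−)-blebbistatin 10 μM (positive). Staining was fluorescein diacetate, Hoechst 33342 and propidium iodide for 10 min. N/C is Hoechst nuclei (excluding PI-positive) per FDA-stained cell. Triplicate wells, ≥2 experiments, ≥600 cells/well.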

[6] = molecular target: T1, fast rabbit skeletal myosin; assay: Steady-state actin-activated Mg2+ ATPase inhibition, skeletal myosin; format: biochemical; details: cardiac IC50 (x) / skeletal IC50 (y)
Outline: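 Rabbit psoas skeletal myosin (unphosphorylated, 0.1 mg/mL final) with rabbit psoas F-actin (32 μM) at 30 °C, pH 7.0 MOPS buffer (50 mM NaCl, 0.1 mM EGTA, 5 mM MgCl2, 2 mM ATP, 1 mM DTT), 2% DMSO. IC50 taken as half-maximal reduction of steady-state rate. Selectivity is cardiac IC50 (bovine left-ventricle myosin, 0.5 mg/mL) divided by skeletal IC50.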

T1 sequence (Q28641 whole entry, canonical isoform): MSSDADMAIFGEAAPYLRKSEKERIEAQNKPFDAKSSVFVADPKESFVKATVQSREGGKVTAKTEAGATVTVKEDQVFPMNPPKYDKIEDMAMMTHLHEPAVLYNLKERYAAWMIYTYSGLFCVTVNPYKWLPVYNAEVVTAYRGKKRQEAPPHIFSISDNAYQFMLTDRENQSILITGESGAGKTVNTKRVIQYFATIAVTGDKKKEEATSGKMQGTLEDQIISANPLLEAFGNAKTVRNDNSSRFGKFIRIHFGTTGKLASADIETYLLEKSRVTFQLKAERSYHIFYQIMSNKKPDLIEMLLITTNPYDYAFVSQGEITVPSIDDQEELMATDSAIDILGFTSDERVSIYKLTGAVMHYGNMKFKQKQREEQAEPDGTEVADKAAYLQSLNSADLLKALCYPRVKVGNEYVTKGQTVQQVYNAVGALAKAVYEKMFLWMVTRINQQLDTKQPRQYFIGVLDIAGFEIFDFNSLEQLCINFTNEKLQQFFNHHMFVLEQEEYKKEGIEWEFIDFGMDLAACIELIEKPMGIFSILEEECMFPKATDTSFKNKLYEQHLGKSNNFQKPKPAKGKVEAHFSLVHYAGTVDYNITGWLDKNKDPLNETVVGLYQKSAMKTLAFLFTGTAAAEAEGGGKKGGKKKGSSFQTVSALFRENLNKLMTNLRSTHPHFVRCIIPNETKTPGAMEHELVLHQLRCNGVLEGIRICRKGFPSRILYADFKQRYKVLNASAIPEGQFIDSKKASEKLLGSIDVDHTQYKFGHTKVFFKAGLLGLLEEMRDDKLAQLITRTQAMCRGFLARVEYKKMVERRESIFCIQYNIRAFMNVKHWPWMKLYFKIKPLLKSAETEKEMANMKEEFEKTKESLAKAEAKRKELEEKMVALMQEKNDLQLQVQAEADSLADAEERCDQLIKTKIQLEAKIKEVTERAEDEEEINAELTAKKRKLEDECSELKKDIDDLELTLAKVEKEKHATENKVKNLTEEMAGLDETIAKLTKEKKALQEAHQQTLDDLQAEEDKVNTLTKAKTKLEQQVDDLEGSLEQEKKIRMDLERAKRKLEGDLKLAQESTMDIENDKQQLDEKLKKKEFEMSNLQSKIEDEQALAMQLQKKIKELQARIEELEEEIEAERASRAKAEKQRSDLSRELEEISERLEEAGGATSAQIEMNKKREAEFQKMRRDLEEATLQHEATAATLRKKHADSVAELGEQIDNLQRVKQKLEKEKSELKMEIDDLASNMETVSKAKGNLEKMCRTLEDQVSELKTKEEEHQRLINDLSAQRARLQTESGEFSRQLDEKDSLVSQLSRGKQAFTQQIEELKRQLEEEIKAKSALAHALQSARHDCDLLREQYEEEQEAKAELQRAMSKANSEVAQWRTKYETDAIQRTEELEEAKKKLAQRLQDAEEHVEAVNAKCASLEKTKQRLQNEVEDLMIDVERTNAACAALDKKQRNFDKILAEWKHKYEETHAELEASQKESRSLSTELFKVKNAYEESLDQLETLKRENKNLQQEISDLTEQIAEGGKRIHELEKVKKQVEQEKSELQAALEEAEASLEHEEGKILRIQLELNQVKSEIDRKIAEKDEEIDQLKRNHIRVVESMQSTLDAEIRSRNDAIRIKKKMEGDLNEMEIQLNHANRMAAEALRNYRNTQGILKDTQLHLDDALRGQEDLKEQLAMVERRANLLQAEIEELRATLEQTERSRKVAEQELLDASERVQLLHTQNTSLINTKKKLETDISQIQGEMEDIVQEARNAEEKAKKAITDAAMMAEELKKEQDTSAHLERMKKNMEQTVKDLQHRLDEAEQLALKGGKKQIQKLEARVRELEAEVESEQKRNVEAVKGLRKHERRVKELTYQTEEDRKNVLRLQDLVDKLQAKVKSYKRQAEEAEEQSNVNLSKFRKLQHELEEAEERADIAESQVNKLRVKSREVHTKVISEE
T1 sequence (P02602 whole entry partner, canonical isoform): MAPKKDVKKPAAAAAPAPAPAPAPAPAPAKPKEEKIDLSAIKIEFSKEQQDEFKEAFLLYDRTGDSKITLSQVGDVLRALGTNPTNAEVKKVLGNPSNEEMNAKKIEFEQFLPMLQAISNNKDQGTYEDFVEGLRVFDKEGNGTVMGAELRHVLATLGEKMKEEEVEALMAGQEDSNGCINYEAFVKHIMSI
T1 sequence (P02608 whole entry partner, canonical isoform): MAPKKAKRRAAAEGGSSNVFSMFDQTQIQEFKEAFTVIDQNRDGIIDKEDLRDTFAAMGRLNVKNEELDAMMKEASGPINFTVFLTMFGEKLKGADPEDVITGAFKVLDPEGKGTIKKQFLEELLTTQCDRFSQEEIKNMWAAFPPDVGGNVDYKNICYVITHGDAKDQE

Molecule	IC50 [3] [µM]	also measured
C/C(=N\Cc1ccc(C)cc1)c1c(O)c2ccccc2oc1=O [JB060]		Selectivity (cardiac vs. skeletal myosin inhibition) [1]: skeletal-selective
3-(N-butylethanimidoyl)-4-hydroxy-2H-chromen-2-one [BHC, reference compound]		Kinetic solubility ([2]; nephelometry in PBS (pH 7.4) containing 2.5% DMSO): 607 ± 2 μm
CCOCCC/N=C(\C)c1c(O)c2ccccc2oc1=O [Analog 5d, 3-(N-(3-Ethoxypropyl)ethanimidoyl)-4-hydroxy-2H-chromen-2-one]	≥ 100	
C/C(=N\Cc1ccncc1)c1c(O)c2ccccc2oc1=O [JB031]		half-life for hydrolysis [4]: 84 ± 12 h
COc1ccc(C/N=C(\C)c2c(O)c3ccccc3oc2=O)cc1 [Analog 6b, 4-Hydroxy-3-(N-(4-methoxybenzyl)ethanimidoyl)-2H-chromen-2-one]	≥ 100	Cytotoxicity (BEAS-2B, MCF-7 and A549): low μM range; Inhibition of cytokinesis (nuclei to cell ratio, N/C) ([5]; 40 μM): did not inhibit cytokinesis
Cc1ccc2c(c1)C(=O)[C@]1(O)CCN(c3ccc(N)cc3)C1=N2 [para-aminoblebbistatin, reference compound]		Inhibition of cytokinesis (nuclei to cell ratio, N/C) ([5]; positive control, 20 μM): inhibited cytokinesis
C/C(=N\Cc1cccc(C)c1)c1c(O)c2ccccc2oc1=O [JB069]		Selectivity (cardiac vs. skeletal myosin inhibition) [1]: cardiac-selective
Cc1ccc2c(c1)C(=O)[C@]1(O)CCN(c3ccccc3)C1=N2 [Blebbistatin, blebbistatin, reference compound]		Inhibition of cytokinesis (nuclei to cell ratio, N/C) ([5]; positive control, 10 μM): inhibited cytokinesis
COCC/N=C(\C)c1c(O)c2ccccc2oc1=O [Analog 5a, 4-Hydroxy-3-(N-(2-methoxyethyl)ethanimidoyl)-2H-chromen-2-one]	≥ 100	
COCCC/N=C(\C)c1c(O)c2ccccc2oc1=O [Analog 5c, 4-Hydroxy-3-(N-(3-methoxypropyl)ethanimidoyl)-2H-chromen-2-one]	≥ 100	
C/C(=N\Cc1ccccc1)c1c(O)c2ccccc2oc1=O [Analog 2]		Kinetic solubility ([2]; pH 7.4 PBS, 2.5% DMSO): 100 µM
COc1cccc(C/N=C(\C)c2c(O)c3ccccc3oc2=O)c1 [Analog 6a, 4-Hydroxy-3-(N-(3-methoxybenzyl)ethanimidoyl)-2H-chromen-2-one]	≥ 100	
CCOCCC/N=C/c1c(O)c2ccccc2oc1=O [Analog 8a, 3-(N-(3-Ethoxypropyl)methanimidoyl)-4-hydroxy-2H-chromen-2-one]	≥ 100	
COc1ccc(COCCC/N=C(\C)c2c(O)c3ccccc3oc2=O)cc1 [Analog 13b]	≥ 100	Selectivity x/y [6]: ≥ 2.0
CCCCN(CCC/N=C(\C)c1c(O)c2ccccc2oc1=O)Cc1cccc(OC)c1 [Analog 19, 3-(N-(N’-Butyl-N’−3-methoxybenzyl-3-aminopropyl)ethanimidoyl)-4-hydroxy-2H-chromen-2-one]	≥ 100	
COc1cc(/C=C/C(=O)c2c(O)c3ccccc3oc2=O)ccc1O [Analog 20, 4-Hydroxy-3-(3-(4-hydroxy-3-methoxyphenyl)-1-oxo-2-propen-1-yl)-2H-1-Benzopyran-2-one]	≥ 100	
CCOCC/N=C(\C)c1c(O)c2ccccc2oc1=O [Analog 5b, 3-(N-(2-Ethoxyethyl)ethanimidoyl)-4-hydroxy-2H-chromen-2-one]	≥ 100	
C/C(=N\CCCOCc1ccc2c(c1)OCO2)c1c(O)c2ccccc2oc1=O [Analog 13c]	≥ 100	Inhibition of cytokinesis (nuclei to cell ratio, N/C) ([5]; 40 μM): no cytokinesis inhibition
